# Assay outcomes as filed in PubChem.
# The list is not random: actives were taken first. Their share in the collection is about 4%.
# GRIN3A LBD mod = NR3A (human) ligand-binding domain modulation. NR3A LBD differential scanning fluorimetry, Tm shift; 0% = protein alone, 100% = glycine-bound protein. Tm shift relative to glycine control, % at 25 µM. actives 2.5% (n = 340,000). AID 1259313;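 active = melting temperature shift of at least 10% of the positive control shift, at one fixed dose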
# SENP1 inh = inhibitors of human SENP1 SUMO protease catalytic domain; Q9P0U3; recombinant SENP1 catalytic domain, CyPet-SUMO1-YPet FRET cleavage; inhibition, % at 10 µM; actives 0.21% (n = 360,000); AID 624204;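 active = inhibition at least 30% at 10 µM, raw YFP signal under a set limit, fluorescence ratio 0.5 to 1.5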;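 note: 0% = enzyme with DMSO and 100% = no enzyme wells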
#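 Test system: hSENP1 catalytic domain, recombinant; Amount: 20 pM final SENP1 enzyme; Medium: Tris pH 8 buffer plus EDTA, NaCl, BME, BSA, NP40, catalase; Schedule: 50 min enzyme reaction, room temperature, light-protected; Technique: FRET fluorescence in CFP and YFP emission channels; Controls: no-enzyme wells low, DMSO-plus-enzyme wells high control.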
# FAS TE block = blocks the thioesterase domain of human fatty acid synthase. inhibition, % at 15 µM. actives 0.67% (n = 360,000). recombinant FAS-TE, OMFH fluorogenic substrate, fluorescence endpoint;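 active = compounds whose normalised, plate-corrected inhibition of enzyme fluorescence in the single-dose primary screen is 50% or more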;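 note: 0% = DMSO with enzyme and 100% = substrate without enzyme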
# Target sequence (P49327 whole entry, looked up, the tested form may be a part): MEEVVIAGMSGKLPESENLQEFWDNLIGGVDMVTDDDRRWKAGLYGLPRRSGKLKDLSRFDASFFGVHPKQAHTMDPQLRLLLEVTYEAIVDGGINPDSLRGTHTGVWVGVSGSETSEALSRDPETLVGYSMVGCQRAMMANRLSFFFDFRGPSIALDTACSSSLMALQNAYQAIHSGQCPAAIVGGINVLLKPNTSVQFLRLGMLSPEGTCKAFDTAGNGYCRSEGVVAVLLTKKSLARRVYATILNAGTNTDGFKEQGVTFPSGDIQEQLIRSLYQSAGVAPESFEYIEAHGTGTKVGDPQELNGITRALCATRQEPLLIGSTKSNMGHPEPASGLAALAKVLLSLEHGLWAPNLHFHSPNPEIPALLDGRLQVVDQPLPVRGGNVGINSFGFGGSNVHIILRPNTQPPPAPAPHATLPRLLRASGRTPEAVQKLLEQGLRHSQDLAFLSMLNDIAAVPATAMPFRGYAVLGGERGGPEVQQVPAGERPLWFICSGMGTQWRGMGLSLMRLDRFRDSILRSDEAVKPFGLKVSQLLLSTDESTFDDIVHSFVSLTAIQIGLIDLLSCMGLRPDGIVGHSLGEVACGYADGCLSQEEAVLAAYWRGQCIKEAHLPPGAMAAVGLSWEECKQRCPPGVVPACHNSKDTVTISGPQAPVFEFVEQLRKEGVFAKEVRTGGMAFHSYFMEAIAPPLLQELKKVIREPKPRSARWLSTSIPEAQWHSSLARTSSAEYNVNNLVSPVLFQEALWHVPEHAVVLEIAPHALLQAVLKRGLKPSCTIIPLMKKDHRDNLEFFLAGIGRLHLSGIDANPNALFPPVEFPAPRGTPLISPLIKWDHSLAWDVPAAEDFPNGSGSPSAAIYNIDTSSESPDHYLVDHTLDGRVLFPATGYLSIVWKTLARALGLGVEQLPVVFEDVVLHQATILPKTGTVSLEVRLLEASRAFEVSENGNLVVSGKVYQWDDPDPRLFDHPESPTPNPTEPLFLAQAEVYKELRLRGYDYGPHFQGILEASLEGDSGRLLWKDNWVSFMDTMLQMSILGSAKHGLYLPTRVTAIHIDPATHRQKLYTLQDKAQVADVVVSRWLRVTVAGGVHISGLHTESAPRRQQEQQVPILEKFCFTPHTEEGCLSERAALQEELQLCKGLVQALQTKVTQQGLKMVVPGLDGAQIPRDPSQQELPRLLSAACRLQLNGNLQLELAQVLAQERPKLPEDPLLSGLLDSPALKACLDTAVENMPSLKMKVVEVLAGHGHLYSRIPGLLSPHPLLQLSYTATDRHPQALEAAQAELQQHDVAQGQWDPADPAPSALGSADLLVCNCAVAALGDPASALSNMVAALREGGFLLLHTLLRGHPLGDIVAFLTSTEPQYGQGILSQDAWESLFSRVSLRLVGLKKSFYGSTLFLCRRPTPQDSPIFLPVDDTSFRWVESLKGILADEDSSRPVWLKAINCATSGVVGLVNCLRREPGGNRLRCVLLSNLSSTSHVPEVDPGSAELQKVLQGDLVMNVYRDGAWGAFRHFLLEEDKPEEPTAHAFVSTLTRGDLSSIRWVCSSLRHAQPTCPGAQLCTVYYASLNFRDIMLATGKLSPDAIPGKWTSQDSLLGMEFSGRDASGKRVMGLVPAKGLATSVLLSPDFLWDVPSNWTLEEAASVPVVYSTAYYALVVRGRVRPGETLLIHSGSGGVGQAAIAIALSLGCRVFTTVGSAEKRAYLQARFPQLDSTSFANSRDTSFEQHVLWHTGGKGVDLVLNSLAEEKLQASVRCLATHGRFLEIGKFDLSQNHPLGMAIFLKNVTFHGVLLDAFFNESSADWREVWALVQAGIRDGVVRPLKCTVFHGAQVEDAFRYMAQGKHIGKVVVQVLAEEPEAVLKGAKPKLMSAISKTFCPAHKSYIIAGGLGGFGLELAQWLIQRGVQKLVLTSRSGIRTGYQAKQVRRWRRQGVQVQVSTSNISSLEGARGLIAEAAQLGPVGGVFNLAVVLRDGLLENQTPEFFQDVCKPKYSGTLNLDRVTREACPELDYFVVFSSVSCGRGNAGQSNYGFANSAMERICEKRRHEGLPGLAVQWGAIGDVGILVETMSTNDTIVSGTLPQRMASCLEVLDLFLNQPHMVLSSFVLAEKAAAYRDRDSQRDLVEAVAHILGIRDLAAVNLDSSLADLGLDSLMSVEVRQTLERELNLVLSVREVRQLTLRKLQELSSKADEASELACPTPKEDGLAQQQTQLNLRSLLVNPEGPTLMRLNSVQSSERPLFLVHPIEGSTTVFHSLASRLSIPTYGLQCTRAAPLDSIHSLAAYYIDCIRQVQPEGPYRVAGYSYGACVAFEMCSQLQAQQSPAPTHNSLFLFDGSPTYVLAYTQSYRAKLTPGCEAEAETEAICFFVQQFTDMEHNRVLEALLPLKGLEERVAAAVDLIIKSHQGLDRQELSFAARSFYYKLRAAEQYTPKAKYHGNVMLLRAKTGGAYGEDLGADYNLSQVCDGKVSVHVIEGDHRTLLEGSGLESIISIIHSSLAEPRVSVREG
# iPSC survival up = enhancers of human iPSC single-cell survival; hiPSC single-cell survival, ATPlite luminescence; 100% = ROCK inhibitor wells, 0% = DMSO; survival enhancement, % at 20 µM; actives 0.044% (n = 360,000); in the data active = survival enhancement above about 18%;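 note: cells exposed to compounds for 16 hours before the ATP read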
# Arrestin-AP2 inh = blocks beta-arrestin peptide binding to AP2 adaptin. inhibition, % at 10 µM. FITC-arrestin peptide / GST-AP2 beads, flow cytometry; AP2 beta2 appendage carries R879A mutation. actives 0.31% (n = 340,000);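 active = inhibition above a set limit, near 3 SD of compounds lacking own fluorescence, cut at about 54% in these data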;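 note: plate controls were DMSO wells for no effect and 5 µM unlabelled arrestin peptide for full effect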
#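 Material – AP2 appendage R879A on GSH beads · Buffer or medium – PBS with 0.05% Tween 20 and 0.1% BSA · Probe or stimulus – fluorescein-tagged arrestin peptide at 50 nM final · Incubation – compound with beads 12 min RT, then probe 1 h RT · Detection – high-throughput flow cytometry of beads, ex 488, em 535 nm · Evaluation – percent response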
# Cardio protect = modulators protecting cardiomyocytes from myocardial damage. H9c2 cardiomyocytes, H2O2 injury protection, ATPLite, 2 h. protection from H2O2 cell death, % at 20 µM. actives 0.63% (n = 360,000);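 active = compounds giving at least 50% protection of heart cells from peroxide-induced death in the single-dose screen, raw or plate-pattern-corrected value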;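 note: 0% = DMSO wells with peroxide and 100% = DMSO wells without peroxide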
# * hit, by the source's call; x = no result shown.
SMILES,GRIN3A LBD mod,SENP1 inh,FAS TE block,iPSC survival up,Arrestin-AP2 inh,Cardio protect
O=C(c1cccc(Cl)c1)N1CCC(=O)N([C@H](COCc2ccccc2)Cc2ccccc2)CC1,x,1,13,-1,x,x
Cc1ccccc1CN(C)CC(=O)Nc1ccccc1-c1ccccc1,23*,1,25,0,-9,0
O=c1[nH]c(-c2ccccc2)ncc1OCc1ccccc1,5,0,-6,-1,-2,0
CN(C(=O)c1ccc(NC(=O)Cc2cccc(NC(=O)C3CCCN(S(=O)(=O)c4cccc([N+](=O)[O-])c4)C3)c2)cc1)C1CC1 (stereo not drawn),9,0,28,-3,7,-22
Cc1ccc(NC(=O)CCc2nc3ccccc3c(=O)[nH]2)cc1S(=O)(=O)N1CCOCC1,-1,-4,-3,0,-5,86*
COc1ccc(/C=C/C(=O)Nc2cccc(F)c2)cc1S(=O)(=O)N1CCOCC1,10*,0,5,-1,15,10
COc1cc(-c2c(CCO)sc3ccccc23)cc(OC)c1OC,x,1,-5,0,x,x
C/C(=N\NC(=O)c1nnn(-c2nonc2N)c1CN(C)c1ccccc1)c1cccs1,11*,2,-3,0,1,1
Cc1ccc(S(=O)(=O)N(CC(=O)N/N=C/c2ccco2)c2cc(Cl)cc(Cl)c2)cc1,-3,-1,40,0,5,-17
O=C(CSc1nnnn1C1CCCC1)Nc1ccc(F)cc1,1,1,-2,10,7,-12
Cc1cccc(C)c1NC(=O)C1c2ccccc2OCC(=O)N1Cc1cccnc1 (stereo not drawn),x,-1,-12,0,x,x
CCN1CCC(O)(/C=C/c2ccc(C(C)C)cc2)C(C(=O)/C=C/c2ccc(C(C)C)cc2)C1 (stereo not drawn),24*,1,0,-3,32,-19
O=C(c1cccs1)N1C[C@@H](n2cc(-c3ccc(F)cc3)nn2)[C@H](O)C[C@@H]1c1ccccc1,x,0,2,4,x,11
O=C(Nc1ccccc1)Nc1cccc(-c2cn3cccnc3n2)c1,13*,-1,0,1,16,6
O=C(/C=C/c1ccc(S(=O)(=O)NCc2ccco2)cc1)N1CCN(c2ccccc2)CC1,16*,2,2,0,-12,2
CC12CCC3C(CCC4CC(O)CCC43C)C1CC(=O)C2 (stereo not drawn),x,-2,0,-1,x,17
COc1ccc(C(=O)NNC(=O)c2ccccn2)cc1,-1,7,-6,-4,6,-10
CCOc1cccc(C(=O)NC(=S)Nc2cccc(NC(=O)c3ccccc3Cl)c2)c1,16*,1,28,1,10,-10
Cc1ccc(CN2CCN(Cc3cn(C)nc3C)CC2CCO)o1 (stereo not drawn),2,0,-5,22*,2,-15
CN(CCCNC(=O)C1CCC(CNS(=O)(=O)c2ccccc2)CC1)Cc1ccccc1 (stereo not drawn),3,3,-2,0,-22,-2
N#C/C(C(=O)Oc1ccccc1)=C1\C=Cc2ccccc2N1,20*,-17,43,-4,-3,0
COc1cc(NC(=O)c2cc(-c3ccccc3)on2)cc(OC)c1OC,2,0,13,-1,25,3
COc1ccc(C(=O)NCCc2c[nH]c3ccccc23)cc1[N+](=O)[O-],25*,-2,19,0,8,5
COc1ccccc1[C@@H]1C(c2ccc(F)cc2)=NN(c2ccccc2)[C@H]1C(=O)N1CCOC1=O,-1,-45,84*,5,8,-6
O=C(Nc1ccon1)c1ccc(OC2CCCC2)cc1,23*,2,-1,-1,2,-9
Cc1nn(-c2ccccc2)nc1C(=O)Nc1cccc(C(=O)NC2CC2)c1,x,-6,8,-3,x,61*
CCOCc1nc(N)nc(N)c1-c1cccc(Cl)c1,x,3,-7,1,x,0
COC(=O)[C@@]12C[C@@H](CC(=O)NCCc3ccccc3OC)C(=O)N(Cc3ccccc3)C1=CCC(C)(C)C2,x,3,x,x,x,x
O=C(NNC(=O)c1ccccc1O)c1ccc(S(=O)(=O)Nc2ccccc2)cc1,-3,3,21,1,23,58*
CCOc1ccc(CCN2C(=S)N([C@@H](CC(C)C)CN3CCC[C@@H]3CN3C(=S)NC[C@@H]3CC(C)C)C[C@@H]2Cc2ccc(O)cc2)cc1,x,2,-93,-1,x,-13
